Results reported in ChEMBL document CHEMBL1152414, “Synthesis, antimalarial activity and cytotoxicity of substituted 3,6-diphenyl-[1,2,4,5]tetraoxanes” (Bioorg Med Chem, 2009).

Experiments:
[1] = tested on: Vero; test: Cytotoxicity against african green monkey Vero cells upto 16.72 uM after 48 hrs by neutral red assay; format: cell-based; details: chlorocebus sabaeus
How it was run: (§1)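 Vero monkey kidney cells seeded at 25,000 cells/well and grown 24 h, then exposed to samples at several concentrations for 48 h. Viable cells counted by Neutral Red uptake. IC50 taken from dose-response curves; doxorubicin run as positive control.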

[2] = Selectivity index, ratio of IC50 for african green monkey (Cercopithecus aethiops) Vero cells to IC50 for chloroquine-sensitive Plasmodium falciparum D6; format: toxicity, cell-based; details: read-out: Ratio IC50
How it was run: (§2)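 Selectivity index is Vero cytotoxicity IC50 (Neutral Red, 48 h) divided by P. falciparum D6 or W2 IC50 (parasite LDH, 72 h).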

[3] = tested on: Plasmodium falciparum; test: Antimalarial activity after 72 hrs against chloroquine-sensitive Plasmodium falciparum D6 by Malstat LDH activity; format: functional, organism-based; details: D6, 72 h
How it was run: (§3)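 P. falciparum (D6 or W2) infected red cell suspension at 2% parasitemia and 2% hematocrit in RPMI 1640 with 10% human serum and amikacin, added to serially diluted samples. Incubated 72 h at 37 °C under 90% N2/5% O2/5% CO2. Parasite LDH read with Malstat reagent and NBT/PES, acetic acid stop, 650 nm. IC50 taken from dose-response curves; artemisinin and chloroquine run as controls.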

[4] = Selectivity index, ratio of IC50 for african green monkey (Cercopithecus aethiops) Vero cells to IC50 for chloroquine-resistant Plasmodium falciparum W2; format: toxicity, cell-based; details: read-out: Ratio IC50; how it was run: as §2
[5] = tested on: Plasmodium falciparum; test: Antimalarial activity after 72 hrs against chloroquine-resistant Plasmodium falciparum W2 by Malstat LDH activity; format: functional, organism-based; details: W2, 72 h; how it was run: as §3
[6] = tested on: KB; test: Cytotoxicity human KB cells upto 30 uM after 48 hrs by neutral red assay; format: cell-based
[7] = tested on: BT-549; test: Cytotoxicity human BT549 cells upto 30 uM after 48 hrs by neutral red assay; format: cell-based; details: bt-549, 48 h
[8] = tested on: Vero; test: Cytotoxicity against african green monkey Vero cells upto 30 uM after 48 hrs by neutral red assay; format: cell-based; details: chlorocebus sabaeus; how it was run: as §1
[9] = tested on: SK-MEL; test: Cytotoxicity human SK-MEL cells upto 30 uM after 48 hrs by neutral red assay; format: cell-based
[10] = tested on: SK-OV-3; test: Cytotoxicity human SKOV3 cells upto 30 uM after 48 hrs by neutral red assay; format: cell-based; details: sk-ov-3, 48 h
[11] = Cytotoxicity pig LLC-PK11 cells upto 30 uM after 48 hrs by neutral red assay; format: cell-based, Sus scrofa; details: llc-pk11, 48 h

Compound | Activity [1] | selectivity ratio [2] | IC50 [3] | selectivity ratio [4] | IC50 [5] | Activity [6] | Activity [7] | Activity [8] | Activity [9] | Activity [10] | Activity [11]
CC(C)(C)c1ccc(C2OOC(c3ccc(C(C)(C)C)cc3)OO2)cc1 (stereo not drawn) | Non-toxic | > 6.1 | 2190 nM | > 3.4 | 3930 nM |  |  |  |  |  | 
Cc1ccc(C2OOC(c3ccc(C(C)C)cc3)OO2)cc1 (stereo not drawn) | Non-toxic | > 26.4 | 590 nM | > 20.9 | 770 nM |  |  |  |  |  | 
CCCc1ccc(C2OOC(c3ccc(CCC)cc3)OO2)cc1 (stereo not drawn) | Non-toxic | > 23.8 | 610 nM | > 19 | 760 nM | Non-toxic | Non-toxic | Non-toxic | Non-toxic | Non-toxic | Non-toxic
CCCCc1ccc(C2OOC(c3ccc(CCCC)cc3)OO2)cc1 (stereo not drawn) | Non-toxic | > 3.7 | 3650 nM | > 2.8 | 4770 nM |  |  |  |  |  | 
CCc1ccc(C2OOC(c3ccc(C)cc3)OO2)cc1 (stereo not drawn) | Non-toxic | > 43.6 | 380 nM | > 36.7 | 450 nM |  |  |  |  |  | 
Cc1ccc(C2OOC(c3ccc(C(C)(C)C)cc3)OO2)cc1 (stereo not drawn) | Non-toxic | > 25.1 | 600 nM | > 19 | 790 nM |  |  |  |  |  | 
COc1ccc(C2OOC(c3ccc(C)cc3)OO2)cc1 (stereo not drawn) | Non-toxic | > 21.6 | 760 nM | > 15.4 | 1080 nM |  |  |  |  |  | 
CC(C)c1ccc(C2OOC(c3ccc(C(C)C)cc3)OO2)cc1 (stereo not drawn) | Non-toxic | > 21.6 | 670 nM | > 14 | 1030 nM | Non-toxic | Non-toxic | Non-toxic | Non-toxic | Non-toxic | Non-toxic
CCc1ccc(C2OOC(c3ccc(CC)cc3)OO2)cc1 (stereo not drawn) | Non-toxic | > 15.9 | 990 nM | > 15.9 |  | Non-toxic | Non-toxic | Non-toxic | Non-toxic | Non-toxic | Non-toxic
Cc1ccc(C2OOC(c3ccccc3C)OO2)cc1 (stereo not drawn) | Non-toxic | > 5.7 | 3050 nM | > 7.9 | 2200 nM |  |  |  |  |  | 
Cc1cccc(C2OOC(c3ccccc3C)OO2)c1 (stereo not drawn) | Non-toxic | > 17 | 1030 nM | > 12.9 | 1360 nM |  |  |  |  |  | 
COc1ccc(C2OOC(c3ccc(C(C)C)cc3)OO2)cc1 (stereo not drawn) | Non-toxic | > 1.9 | 7900 nM | > 2.6 | 5690 nM |  |  |  |  |  | 
CCc1ccc(C2OOC(c3ccc(C(C)(C)C)cc3)OO2)cc1 (stereo not drawn) | Non-toxic | > 2.6 | 5480 nM | > 4 | 3650 nM |  |  |  |  |  | 
CCCc1ccc(C2OOC(c3ccc(C)cc3)OO2)cc1 (stereo not drawn) | Non-toxic | > 7.9 | 1990 nM | > 14.9 | 1060 nM |  |  |  |  |  | 
Cc1ccc(C2OOC(c3ccc(C=O)cc3)OO2)cc1 (stereo not drawn) | Non-toxic |  |  |  |  |  |  |  |  |  | 
CCCc1ccc(C2OOC(c3ccc(OC)cc3)OO2)cc1 (stereo not drawn) | Non-toxic | > 15.8 | 940 nM | > 22.7 | 660 nM |  |  |  |  |  | 
CCCc1ccc(C2OOC(c3ccc(C(C)C)cc3)OO2)cc1 (stereo not drawn) | Non-toxic | > 15.4 | 960 nM | > 18.3 | 800 nM |  |  |  |  |  | 
CCc1ccc(C2OOC(c3cccc(C)c3)OO2)cc1 (stereo not drawn) | Non-toxic | > 47.6 | 350 nM | > 29.8 | 560 nM |  |  |  |  |  | 
CCc1ccc(C2OOC(c3ccc(C(C)C)cc3)OO2)cc1 (stereo not drawn) | Non-toxic | > 34 | 450 nM | > 26.4 | 570 nM |  |  |  |  |  | 
Cc1ccc(C2OOC(c3ccccc3)OO2)cc1 (stereo not drawn) | Non-toxic | > 19.8 | 930 nM | > 17 | 1080 nM |  |  |  |  |  | 
COc1ccc(C2OOC(c3cccc(C)c3)OO2)cc1 (stereo not drawn) | Non-toxic | > 39.7 | 420 nM | > 26.4 | 620 nM |  |  |  |  |  | 
Cc1ccc(C2OOC(c3cccc(C)c3)OO2)cc1 (stereo not drawn) | Non-toxic | > 25.1 | 670 nM | > 17 | 1030 nM |  |  |  |  |  | 
Cc1cccc(C2OOC(c3ccccc3)OO2)c1 (stereo not drawn) | Non-toxic | > 36.8 | 500 nM | > 39.7 | 460 nM |  |  |  |  |  | 
CCCc1ccc(C2OOC(c3ccc(C(C)(C)C)cc3)OO2)cc1 (stereo not drawn) | Non-toxic | > 3.4 | 4090 nM | > 5.3 | 2630 nM |  |  |  |  |  | 
COc1ccc(C2OOC(c3ccc(C(C)(C)C)cc3)OO2)cc1 (stereo not drawn) | Non-toxic | > 26.4 | 540 nM | > 22.7 | 640 nM |  |  |  |  |  | 
CC(C)c1ccc(C2OOC(c3ccc(C(C)(C)C)cc3)OO2)cc1 (stereo not drawn) | Non-toxic | > 1 | 13900 nM | > 1.5 | 9340 nM |  |  |  |  |  | 
C[C@@H]1CC[C@H]2[C@@H](C)C(=O)O[C@@H]3O[C@@]4(C)CC[C@@H]1[C@]32OO4 [ARTEMISININ] | Non-toxic | > 476 |  | > 1400 | 15 nM |  |  |  |  |  | 
CCN(CC)CCCC(C)Nc1ccnc2cc(Cl)ccc12 (stereo not drawn) [CHLOROQUINE] | Non-toxic |  |  |  |  |  |  |  |  |  | 
